Eight compounds from ChEMBL document CHEMBL1127424, “7-azetidinylquinolones as antibacterial agents. 2. Synthesis and biological activity of 7-(2,3-disubstituted-1-azetidinyl)-4-oxoquinoline- and -1,8-naphthyridine-3-carboxylic acids. Properties and structure-activity relationships of quinolones with an azetidine moiety” (J Med Chem, 1994) can be followed below.

As usually defined, the AUC is concentration integrated over time. As usually defined, the MIC is the smallest concentration in the dilution series that meets the test's criterion for growth inhibition. As a reminder, the ED50 is the dose at which the effect has come halfway, by size or by number of responders.

Converted amounts (≈) assume the structure as drawn.

Series [1] can be described thus: Measured ionization constant (pKa). Conditions: read-out: pKa1. The format is physicochemical. In short, it runs like this:
(§1)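 Spectrophotometric titration at 20 ± 1 °C, 0.1 M ionic strength, pH varied with H2SO4 or NaOH made up in the compound stock. Absorbance followed at compound-specific wavelengths chosen from 200–400 nm scans. pKa1 and pKa2 taken as the inflection points of the two-step absorbance vs pH curve.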

Series [2] is described as follows: Dissociation constant (pKa). It is filed as physicochemical. The following applies: read-out: pKa2. In short, it runs like this: as §1
The nature of series [3]: HPLC capacity factor (k'). It is filed as ADME. The method, boiled down: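 Ion-pair reversed-phase HPLC on ODS-2 (10 μm) at 45 °C. Mobile phase: 10 mM sodium heptanesulfonate plus 50 mM KH2PO4 (pH 3.5)–methanol 45:55, 1 mL/min. Samples at 100 μg/mL in DMF, injected in duplicate, UV 280 nm. k' = (tR − t0)/t0.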
Series [4] in a line: Solubility (buffer pH 7.4). It is filed as physicochemical. The following applies: read-out: S. In short, it runs like this:
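Excess solid shaken in 0.05 M phosphate buffer pH 7.4 for 24 h at 25 °C. Suspension filtered through 0.22 μm, discarding the first portion. Filtrate diluted in 0.1 N HCl or 0.1 N NaOH and read by UV at the compound's absorbance maximum.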

Series [5] can be described thus: AUC (0-4 hr) ug/ml/h. It is filed as ADME, cell-free. The following applies: plasma. Also on record: time < 4 hr; concentration or dose not given beside the values. In short, it runs like this:
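Mice dosed once orally at 50 mg/kg; blood taken from groups of six mice at 0.5, 1, 2 and 4 h. Serum drug assayed by disk agar diffusion bioassay (Bacillus subtilis ATCC 6633 on Seed Agar, 37 °C, 18 h), giving total activity.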

Another series deals with Bacillus cereus. Nature of the series: In vitro minimum inhibitory concentration for Bacillus cereus ATCC 11778. It is filed as functional. The method, boiled down: (§2)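 Serial 2-fold agar dilution in Mueller Hinton medium, run alongside a reference quinolone. Inoculum adjusted to 10⁸ cfu/mL; compound range 0.007–16 μg/mL.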
The subject of the next series is Bacillus subtilis. Nature of the series: In vitro minimum inhibitory concentration for Bacillus subtilis ATCC 6633. The format is functional. In short, it runs like this:
as §2

The next series relates to Escherichia coli. Nature of the series: In vitro minimum inhibitory concentration for Escherichia coli ATCC 10799. The format is functional. In short, it runs like this:
as §2

In another series the test system is Enterobacter cloacae. The series is described as follows: In vitro minimum inhibitory concentration for Enterobacter cloacae ATCC 23355. The format is functional.
In a further series the test system is Klebsiella pneumoniae. Nature of the series: In vitro minimum inhibitory concentration to inhibit Klebsiella pneumoniae ATCC 10031. The format is functional. The method, boiled down:
as §2

For series [6], the system named is Mus musculus. The series is described as follows: Evaluation of efficacy on systemic infections Escherichia coli HM-42, after oral administration in mice. The format is functional. In short, it runs like this: (§3)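 Single oral dose given immediately after infection, one of four doses per group, chosen from in vitro activity. Survival scored after one week. ED50 (total mg/kg protecting 50%) interpolated from survival rates.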

The test system of series [7] is Mus musculus. Nature of the series: Evaluation of efficacy on systemic infections Pseudomonas aeruginosa HS-116, after oral administration in mice. It is filed as functional. The method, boiled down:
as §3

Series [8] deals with Mus musculus. Nature of the series: Evaluation of efficacy on systemic infections Staphylococcus aureus HS-93, after oral administration in mice. The format is functional. The method, boiled down: as §3
The test system of the next series is Morganella morganii. Nature of the series: In vitro minimum inhibitory concentration for Morganella morganii ATCC 8019. It is filed as functional. The method, boiled down:
as §2

A further series concerns Proteus vulgaris. The series is described as follows: In vitro minimum inhibitory concentration for Proteus vulgaris ATCC 8427. It is filed as functional. In short, it runs like this: as §2
For series [9], the system named is Staphylococcus epidermidis. The series is described as follows: In vitro minimum inhibitory concentration for Staphylococcus epidermidis ATCC 155-1. It is filed as functional. In short, it runs like this:
as §2

The test system of a further series is Staphylococcus aureus. Nature of the series: In vitro minimum inhibitory concentration for Staphylococcus aureus ATCC 25178. It is filed as functional. The method, boiled down: as §2
Another series has as its system Enterococcus faecalis. The series is described as follows: In vitro minimum inhibitory concentration for Streptococcus faecalis ATCC 10541. The format is functional. The method, boiled down:
as §2

A further series has as its system Pseudomonas aeruginosa. Nature of the series: In vitro minimum inhibitory concentration for Pseudomonas aeruginosa ATCC 10145. The format is functional. The method, boiled down:
as §2

On to `CNC1(C)CN(c2c(F)cc3c(=O)c(C(=O)O)cn(C4CC4)c3c2F)C1`, for which the values for the pKa in series [1] and in series [2] were 6.26 and 8.58, respectively. Moreover, the “Log k'” value in [3] worked out at 0.1055. Further, the solubility in [4] came to 0.5 µg/mL (≈ 1.38 µM).
For `CNC1(C)CN(c2cc3c(cc2F)c(=O)c(C(=O)O)cn3C2CC2)C1`, in that order: 6.47, 8.65, 0.0875 and 0.7 µg/mL (≈ 2.03 µM).
In series [5], `C[C@H]1[C@H](N)CN1c1nc2c(cc1F)c(=O)c(C(=O)O)cn2-c1ccc(F)cc1F` returned an AUC of 25800 ng·h/mL. For the same compound, in series [3], the “Log k'” value was found to be 0.1417. Further, the solubility in series [4] was determined as 10.4 µg/mL (≈ 25.7 µM). Besides, the MIC in the series on Bacillus cereus was 0.25 µg/mL (≈ 0.618 µM); against Bacillus subtilis, 0.06 µg/mL (≈ 0.148 µM); against Escherichia coli it was 0.25 µg/mL (≈ 0.618 µM); in the series on Enterobacter cloacae it was 0.12 µg/mL (≈ 0.297 µM); with Klebsiella pneumoniae, 0.06 µg/mL (≈ 0.148 µM); in the series on Morganella morganii, 0.25 µg/mL (≈ 0.618 µM). The MIC in the series with Proteus vulgaris worked out at 1 µg/mL (≈ 2.47 µM); in [9], 0.25 µg/mL (≈ 0.618 µM); in the series on Staphylococcus aureus it was 0.12 µg/mL (≈ 0.297 µM); against Enterococcus faecalis, 1 µg/mL (≈ 2.47 µM); in the series with Pseudomonas aeruginosa it was 1 µg/mL (≈ 2.47 µM). Besides, the ED50 stood at 3.3 mg/kg in the series with Mus musculus [6], 140 mg/kg in the series with Mus musculus [7] and 8.9 mg/kg in the series with Mus musculus [8].
Consider `C[C@H]1[C@H](N)CN1c1c(F)c(N)c2c(=O)c(C(=O)O)cn(C3CC3)c2c1F`, for which the AUC in series [5] was 12300 ng·h/mL. The pKa in series [1] is 6.65. The “Log k'” value in series [3] stood at 0.0828. Besides, the solubility in series [4] amounted to 37.7 µg/mL (≈ 103 µM). The MIC against Bacillus cereus came to 0.015 µg/mL (≈ 0.0412 µM); against Bacillus subtilis it was 0.015 µg/mL (≈ 0.0412 µM); in the series on Escherichia coli it was 0.03 µg/mL (≈ 0.0823 µM); in the series with Enterobacter cloacae, 0.015 µg/mL (≈ 0.0412 µM); in the series on Klebsiella pneumoniae it was 0.015 µg/mL (≈ 0.0412 µM); in the series with Morganella morganii, 0.015 µg/mL (≈ 0.0412 µM). Further, the MIC in the series with Proteus vulgaris turned out to be 0.06 µg/mL (≈ 0.165 µM); in [9], 0.015 µg/mL (≈ 0.0412 µM); in the series with Staphylococcus aureus, 0.015 µg/mL (≈ 0.0412 µM); against Enterococcus faecalis, 0.06 µg/mL (≈ 0.165 µM); in the series on Pseudomonas aeruginosa, 0.25 µg/mL (≈ 0.686 µM). The ED50 stood at 4.2 mg/kg in the series with Mus musculus [6], 102 mg/kg in the series with Mus musculus [7] and 8.7 mg/kg in the series on Mus musculus [8].
In the case of `CC1(N)CN(c2cc3c(cc2F)c(=O)c(C(=O)O)cn3C2CC2)C1`, the pKa in series [1] worked out at 6.58; in [2] it was 8.55. The “Log k'” value in [3] is -0.1249.
The compound `C[C@H]1[C@H](N)CN1c1cc2c(cc1F)c(=O)c(C(=O)O)cn2-c1ccc(F)cc1F` [CETEFLOXACIN] had an AUC in series [5] of 30200 ng·h/mL. Moreover, the “Log k'” value in series [3] stood at 0.1875. For the same compound, in series [4], the solubility came out at 31 µg/mL (≈ 76.9 µM). Also, the MIC with Bacillus cereus is 0.25 µg/mL (≈ 0.62 µM); against Bacillus subtilis, 0.03 µg/mL (≈ 0.0744 µM); in the series with Escherichia coli, 0.12 µg/mL (≈ 0.298 µM); in the series with Enterobacter cloacae, 0.12 µg/mL (≈ 0.298 µM); in the series with Klebsiella pneumoniae, 0.015 µg/mL (≈ 0.0372 µM); with Morganella morganii, 0.25 µg/mL (≈ 0.62 µM). Further, the MIC in the series with Proteus vulgaris was 0.5 µg/mL (≈ 1.24 µM); in series [9], 0.12 µg/mL (≈ 0.298 µM); in the series with Staphylococcus aureus, 0.12 µg/mL (≈ 0.298 µM); against Enterococcus faecalis, 1 µg/mL (≈ 2.48 µM); in the series on Pseudomonas aeruginosa it was 2 µg/mL (≈ 4.96 µM). Further, the ED50 in the series with Mus musculus [6] worked out at 6 mg/kg; with Mus musculus [7], 77.9 mg/kg; with Mus musculus [8] it was 8.1 mg/kg.
Compound `C[C@H]1[C@H](N)CN1c1c(F)cc2c(=O)c(C(=O)O)cn(-c3ccc(F)cc3F)c2c1Cl` returned an AUC in series [5] of 32300 ng·h/mL. Further, the “Log k'” value in series [3] was found to be 0.3553. For the same compound, the solubility in series [4] turned out to be 16.5 µg/mL (≈ 37.7 µM). Further, the MIC turned out to be 0.03 µg/mL (≈ 0.0685 µM) against Bacillus cereus; 0.03 µg/mL (≈ 0.0685 µM) against Bacillus subtilis; 0.06 µg/mL (≈ 0.137 µM) in the series with Escherichia coli; 0.12 µg/mL (≈ 0.274 µM) with Enterobacter cloacae; 0.12 µg/mL (≈ 0.274 µM) against Klebsiella pneumoniae; 0.25 µg/mL (≈ 0.571 µM) against Morganella morganii. Also, the MIC against Proteus vulgaris is 0.25 µg/mL (≈ 0.571 µM); in series [9], 0.06 µg/mL (≈ 0.137 µM); with Staphylococcus aureus, 0.12 µg/mL (≈ 0.274 µM); against Enterococcus faecalis, 0.25 µg/mL (≈ 0.571 µM); against Pseudomonas aeruginosa it was 0.5 µg/mL (≈ 1.14 µM). In addition, the ED50 in the series on Mus musculus [6] was 3.6 mg/kg; in the series with Mus musculus [7], 86.9 mg/kg; in the series on Mus musculus [8], 4.3 mg/kg.
`C[C@H]1[C@H](N)CN1c1c(F)cc2c(=O)c(C(=O)O)cn(-c3ccc(F)cc3)c2c1F` registered an AUC in series [5] of 31400 ng·h/mL. The “Log k'” value in series [3] came out at 0.1875. In addition, the solubility in series [4] is 11.2 µg/mL (≈ 27.8 µM). Further, the MIC amounted to 0.25 µg/mL (≈ 0.62 µM) with Bacillus cereus; 0.12 µg/mL (≈ 0.298 µM) in the series on Bacillus subtilis; 0.12 µg/mL (≈ 0.298 µM) in the series with Escherichia coli; 0.12 µg/mL (≈ 0.298 µM) with Enterobacter cloacae; 0.12 µg/mL (≈ 0.298 µM) in the series on Klebsiella pneumoniae; 0.25 µg/mL (≈ 0.62 µM) with Morganella morganii. In addition, the minimal inhibitory concentration (MIC) was found to be 0.5 µg/mL (≈ 1.24 µM) against Proteus vulgaris; 0.12 µg/mL (≈ 0.298 µM) in series [9]; 0.25 µg/mL (≈ 0.62 µM) in the series with Staphylococcus aureus; 2 µg/mL (≈ 4.96 µM) against Enterococcus faecalis; 2 µg/mL (≈ 4.96 µM) against Pseudomonas aeruginosa. In addition, the ED50 was found to be 2.5 mg/kg in the series with Mus musculus [6], 54.6 mg/kg in the series on Mus musculus [7] and 5.7 mg/kg in the series on Mus musculus [8].
